In experiment [1] the test system is Staphylococcus aureus. Nature of the experiment: Antibacterial activity against methicillin-resistant Staphylococcus aureus ATCC 43300 after 18 hrs by macro broth dilution assay. In kind it is functional. Conditions: for MIC: Staphylococcus aureus, ATCC 43300, 18 h. A digest of the protocol:
(§1)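 Compounds dissolved in 50% DMSO–water at 400 (stock); fourfold dilution with medium and inoculum gives 100 top concentration in first tube (12.5% DMSO, not scored). Inoculum: 4–5 colonies from overnight Tryptic Soy Agar in saline to 0.5 McFarland, diluted 1:100 in MHB (10⁶ CFU/ml); 1 mL added to 1 mL compound dilution in MHB. 35 °C, 18 h; MIC read. Agar diffusion pre-screen first.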

Experiment [2] deals with Staphylococcus aureus. Nature of the experiment: Antibacterial activity against Staphylococcus aureus ATCC 25923 after 18 hrs by macro broth dilution assay. It counts as functional. Conditions: for MIC: Staphylococcus aureus, ATCC 25923, 18 h. A digest of the protocol: as §1
Background: Dilution methods test growth across graded concentrations, often in twofold steps.

Converted amounts (≈) assume the structure as drawn.

One may read the MIC as the least concentration at which growth counts as inhibited.

For the compound `O=[N+]([O-])c1ccc2[nH]c(Nc3ccc(Cl)c(Cl)c3)nc2c1`, in the experiment with Staphylococcus aureus [1], the “log(1/C)” value was found to be 5.32 and 1.56 µg/mL (≈ 4.83 µM) was the least that counted as inhibitory (MIC). In the experiment on Staphylococcus aureus [2], the “log(1/C)” value came out at 5.62 and the lowest concentration to inhibit growth (MIC) was 0.78 µg/mL (≈ 2.41 µM).

For `FC(F)(F)c1cc(Nc2nc3cc(Cl)ccc3[nH]2)ccc1Cl`, the MIC against Staphylococcus aureus [1] and in the experiment on Staphylococcus aureus [2] was 0.39 µg/mL (≈ 1.13 µM) in each case. In addition, the “log(1/C)” value with Staphylococcus aureus [2] stood at 5.95.

For the compound `Clc1ccc(Nc2nc3cc(Cl)c(Cl)cc3[nH]2)cc1Cl`, the MIC against Staphylococcus aureus [1] and against Staphylococcus aureus [2] was 0.39 µg/mL (≈ 1.12 µM) in each case. Besides, the “log(1/C)” value with Staphylococcus aureus [2] is 5.95.

Turning to `Clc1ccc(Nc2nc3cc(Cl)ccc3[nH]2)cc1`, in the experiment on Staphylococcus aureus [1], the “log(1/C)” value was determined as 5.25 and the MIC was found to be 1.56 µg/mL (≈ 5.61 µM). In the experiment on Staphylococcus aureus [2], the “log(1/C)” value is listed as 4.95 and the MIC was 3.12 µg/mL (≈ 11.2 µM).

For the compound `Fc1cc(F)cc(Nc2nc3cc(Cl)ccc3[nH]2)c1`, in the experiment on Staphylococcus aureus [1], the lowest concentration to inhibit growth (MIC) was 1.56 µg/mL (≈ 5.58 µM). Besides, in the experiment with Staphylococcus aureus [2], the “log(1/C)” value is 5.25 and the lowest concentration to inhibit growth (MIC) was 1.56 µg/mL (≈ 5.58 µM).

As to `Fc1ccc(Nc2nc3cc(Cl)ccc3[nH]2)c(F)c1`, the “log(1/C)” value is 4.65 with Staphylococcus aureus [1] and 4.35 in the experiment with Staphylococcus aureus [2]. The figures for the MIC against Staphylococcus aureus [1] and in the experiment with Staphylococcus aureus [2] were 6.25 µg/mL (≈ 22.3 µM) and 12.5 µg/mL (≈ 44.7 µM), respectively.

As for `O=[N+]([O-])c1ccc2[nH]c(Nc3ccc(Cl)cc3)nc2c1`, the MIC with Staphylococcus aureus [1] was found to be 1.56 µg/mL (≈ 5.4 µM). In the experiment with Staphylococcus aureus [2], the “log(1/C)” value worked out at 5.27 and the MIC amounted to 1.56 µg/mL (≈ 5.4 µM).

Compound `Clc1ccc(Nc2nc3cc(Cl)ccc3[nH]2)c(Cl)c1` registered an MIC against Staphylococcus aureus [1] of 0.39 µg/mL (≈ 1.25 µM). Moreover, in the experiment with Staphylococcus aureus [2], the “log(1/C)” value is reported as 5.9 and inhibition of growth (MIC) required 0.39 µg/mL (≈ 1.25 µM).

For the compound `FC(F)(F)c1ccc(Nc2nc3cc(Cl)ccc3[nH]2)cc1`, the MIC against Staphylococcus aureus [1] was found to be 0.39 µg/mL (≈ 1.25 µM). Also, in the experiment on Staphylococcus aureus [2], the “log(1/C)” value stood at 5.9 and the minimum inhibitory concentration (MIC) was 0.39 µg/mL (≈ 1.25 µM).

In turn, `Fc1ccc(Nc2nc3cc(Cl)ccc3[nH]2)cc1Cl` yielded an MIC in the experiment on Staphylococcus aureus [1] of 1.56 µg/mL (≈ 5.27 µM). Besides, in the experiment with Staphylococcus aureus [2], the “log(1/C)” value amounted to 5.28 and the MIC was found to be 1.56 µg/mL (≈ 5.27 µM).

With `COC(=O)c1ccc2[nH]c(Nc3ccc(Cl)c(Cl)c3)nc2c1`, in the experiment on Staphylococcus aureus [1], the “log(1/C)” value came to 5.64 and it took 0.78 µg/mL (≈ 2.32 µM) to inhibit growth (MIC). For the same compound, in the experiment on Staphylococcus aureus [2], the “log(1/C)” value is recorded as 5.34 and the MIC is 1.56 µg/mL (≈ 4.64 µM).

In the experiment with Staphylococcus aureus [1], `Fc1ccc2[nH]c(Nc3ccc(Cl)c(Cl)c3)nc2c1` yielded an MIC of 1.56 µg/mL (≈ 5.27 µM). For the same compound, in the experiment on Staphylococcus aureus [2], the “log(1/C)” value came to 5.28 and inhibition of growth (MIC) required 1.56 µg/mL (≈ 5.27 µM).

Take `CC1(C)S[C@@H]2[C@H](NC(=O)[C@H](N)c3ccccc3)C(=O)N2[C@H]1C(=O)OCOC(=O)[C@@H]1N2C(=O)C[C@H]2S(=O)(=O)C1(C)C` [SULTAMICILLIN]: the MIC stood at 25 µg/mL (≈ 42 µM) against Staphylococcus aureus [1] and 0.78 µg/mL (≈ 1.31 µM) with Staphylococcus aureus [2].

Regarding `Nc1ccc2[nH]c(Nc3ccc(Cl)c(Cl)c3)nc2c1`, in the experiment on Staphylococcus aureus [1], the “log(1/C)” value was 3.77 and the MIC was 50 µg/mL (≈ 171 µM). For the same compound, in the experiment on Staphylococcus aureus [2], the “log(1/C)” value is 4.07 and the MIC is 25 µg/mL (≈ 85.3 µM).

Compound `COc1ccc(Nc2nc3cc(Cl)ccc3[nH]2)cc1` registered an MIC against Staphylococcus aureus [1] of 50 µg/mL (≈ 183 µM). Moreover, in the experiment with Staphylococcus aureus [2], the “log(1/C)” value was determined as 3.74 and the lowest concentration to inhibit growth (MIC) was 50 µg/mL (≈ 183 µM).

In the case of `Fc1ccc(Nc2nc3cc(Cl)ccc3[nH]2)cc1`, in the experiment with Staphylococcus aureus [1], the “log(1/C)” value is 4.32 and inhibition of growth (MIC) required 12.5 µg/mL (≈ 47.8 µM). In addition, in the experiment on Staphylococcus aureus [2], the “log(1/C)” value stood at 4.92 and the MIC was 3.12 µg/mL (≈ 11.9 µM).

`Clc1ccc2[nH]c(Nc3ccc(Cl)c(Cl)c3)nc2c1`: the MIC with Staphylococcus aureus [1] and against Staphylococcus aureus [2] was 0.39 µg/mL (≈ 1.25 µM) in each case. The “log(1/C)” value with Staphylococcus aureus [2] was 5.9.

Turning to `Clc1ccc2[nH]c(Nc3ccc(Br)cc3)nc2c1`, the “log(1/C)” value was determined as 5.62 in the experiment with Staphylococcus aureus [1] and 5.31 in the experiment with Staphylococcus aureus [2]. Also, the MIC against Staphylococcus aureus [1] was determined as 0.78 µg/mL (≈ 2.42 µM); in the experiment on Staphylococcus aureus [2] it was 1.56 µg/mL (≈ 4.84 µM).

Take `Clc1ccc(Oc2ccccc2Nc2nc3cc(Cl)ccc3[nH]2)cc1`: the MIC against Staphylococcus aureus [1] and against Staphylococcus aureus [2] was 1.56 µg/mL (≈ 4.21 µM) throughout. In addition, the “log(1/C)” value in the experiment with Staphylococcus aureus [2] was 5.38.

Take `Clc1cc(Cl)cc(Nc2nc3cc(Cl)ccc3[nH]2)c1`: it took 0.39 µg/mL (≈ 1.25 µM) to inhibit growth in the experiment with Staphylococcus aureus [1] (MIC). Further, in the experiment on Staphylococcus aureus [2], the “log(1/C)” value stood at 5.9 and 0.39 µg/mL (≈ 1.25 µM) was the least that counted as inhibitory (MIC).

`Cc1cc2[nH]c(Nc3ccc(Cl)c(Cl)c3)nc2cc1Cl`: the MIC against Staphylococcus aureus [1] and in the experiment with Staphylococcus aureus [2] was 0.39 µg/mL (≈ 1.19 µM) in each case. In addition, the “log(1/C)” value in the experiment on Staphylococcus aureus [2] is recorded as 5.92.

Turning to `FC(F)(F)Oc1ccc(Nc2nc3cc(Cl)ccc3[nH]2)cc1`, in the experiment on Staphylococcus aureus [1], 0.78 µg/mL (≈ 2.38 µM) was the least that counted as inhibitory (MIC). Besides, in the experiment with Staphylococcus aureus [2], the “log(1/C)” value is given as 5.62 and the MIC stood at 0.78 µg/mL (≈ 2.38 µM).

Turning to `[N-]=[N+]=Nc1ccc(Nc2nc3cc(Cl)ccc3[nH]2)cc1`, in the experiment with Staphylococcus aureus [1], the “log(1/C)” value is on record as 4.66 and the MIC came out at 6.25 µg/mL (≈ 22 µM). In addition, in the experiment with Staphylococcus aureus [2], the “log(1/C)” value turned out to be 4.96 and the MIC came to 3.12 µg/mL (≈ 11 µM).

As to `Clc1ccc(Nc2nc3ccccc3[nH]2)cc1Cl`, in the experiment on Staphylococcus aureus [1], the “log(1/C)” value is listed as 4.65 and the MIC turned out to be 6.25 µg/mL (≈ 22.5 µM). In addition, in the experiment with Staphylococcus aureus [2], the “log(1/C)” value worked out at 4.95 and the lowest concentration to inhibit growth (MIC) was 3.12 µg/mL (≈ 11.2 µM).

In turn, `FC(F)(F)c1ccc2[nH]c(Nc3ccc(Cl)c(Cl)c3)nc2c1` showed an MIC in the experiment on Staphylococcus aureus [1] of 0.19 µg/mL (≈ 0.549 µM). Also, in the experiment with Staphylococcus aureus [2], the “log(1/C)” value turned out to be 6.26 and inhibition of growth (MIC) required 0.19 µg/mL (≈ 0.549 µM).

Consider `Clc1ccc(Nc2nc3cc(Br)ccc3[nH]2)cc1Cl`, for which, in the experiment with Staphylococcus aureus [1], the “log(1/C)” value came out at 6.28 and the MIC turned out to be 0.19 µg/mL (≈ 0.532 µM). Besides, in the experiment with Staphylococcus aureus [2], the “log(1/C)” value was 6.55 and the lowest concentration to inhibit growth (MIC) was 0.095 µg/mL (≈ 0.266 µM).

As to `FC(F)(F)c1ccc(Cl)c(Nc2nc3cc(Cl)ccc3[nH]2)c1`, the MIC in the experiment on Staphylococcus aureus [1] was determined as 0.78 µg/mL (≈ 2.25 µM). In the experiment on Staphylococcus aureus [2], the “log(1/C)” value is 5.65 and inhibition of growth (MIC) required 0.78 µg/mL (≈ 2.25 µM).

As for `CC1(C)S[C@@H]2[C@H](NC(=O)[C@H](N)c3ccccc3)C(=O)N2[C@H]1C(=O)O` [AMPICILLIN], the values for the MIC in the experiment with Staphylococcus aureus [1] and in the experiment with Staphylococcus aureus [2] were 25 µg/mL (≈ 71.5 µM) and 0.78 µg/mL (≈ 2.23 µM), respectively.

The compound `Clc1ccc(Nc2nc3cc(Cl)c(Cl)cc3[nH]2)cc1` had an MIC against Staphylococcus aureus [1] of 0.39 µg/mL (≈ 1.25 µM). In the experiment on Staphylococcus aureus [2], the “log(1/C)” value amounted to 5.9 and the lowest concentration to inhibit growth (MIC) was 0.39 µg/mL (≈ 1.25 µM).

In the experiment on Staphylococcus aureus [1], `Clc1ccc(Nc2nc3cc(I)ccc3[nH]2)cc1Cl` gave an MIC of 0.78 µg/mL (≈ 1.93 µM). For the same compound, in the experiment with Staphylococcus aureus [2], the “log(1/C)” value is recorded as 5.71 and the MIC stood at 0.78 µg/mL (≈ 1.93 µM).

For the compound `Fc1cccc(Nc2nc3cc(Cl)ccc3[nH]2)c1`, in the experiment on Staphylococcus aureus [1], the MIC is 6.25 µg/mL (≈ 23.9 µM). Further, in the experiment on Staphylococcus aureus [2], the “log(1/C)” value is on record as 4.62 and the MIC turned out to be 6.25 µg/mL (≈ 23.9 µM).

In turn, `N#Cc1ccc2[nH]c(Nc3ccc(Cl)c(Cl)c3)nc2c1` displayed an MIC in the experiment with Staphylococcus aureus [1] of 1.56 µg/mL (≈ 5.15 µM). Also, in the experiment with Staphylococcus aureus [2], the “log(1/C)” value is given as 5.28 and the MIC is 1.56 µg/mL (≈ 5.15 µM).

For `FC(F)(F)c1cccc(Nc2nc3cc(Cl)ccc3[nH]2)c1`, the “log(1/C)” value was 5.3 with Staphylococcus aureus [1] and 5.9 in the experiment with Staphylococcus aureus [2]. Also, the MIC against Staphylococcus aureus [1] was 1.56 µg/mL (≈ 5 µM); with Staphylococcus aureus [2], 0.39 µg/mL (≈ 1.25 µM).

The record behind these values is ChEMBL document CHEMBL1156701, “Synthesis, potent anti-staphylococcal activity and QSARs of some novel 2-anilinobenzazoles” (2008).
